# Screens: PubChem, several laboratories
# DDE Tn6 FP inh: inhibitors of Tn6 peptide binding to fibrin DD(E), primary screen, biochemical, fluorescence polarization, human fibrin, Tn6 probe; Fibrinogen beta chain (Homo sapiens), P02675; Fibrin DD(E) TRITC-Tn6 fluorescence polarization displacement; 0.21% of 370,000 active; inhibition, % at 8.3 µM;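 active = inhibition above a per-campaign cutoff: mean of compounds within control limits plus 3 SD, cut at about 15% in these data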;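 note: 0% = median of all compound wells on the plate and 100% = blocking peptide control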
# CendR NRP1 mod: modulators of CendR peptide binding to NRP-1, primary screen, biochemical, fluorescence polarization, uHTS; Neuropilin-1 (Homo sapiens), O14786; FAM-RPARPAR peptide binding to NRP-1; inhibition, % at 25 µM; 0.85% of 360,000 active;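 active = inhibition or corrected inhibition above about 18%, plus a signal ratio from 0.5 to 1.5, limit read from the data, passing the limit was not always enough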
# Target sequence (O14786 whole entry, looked up): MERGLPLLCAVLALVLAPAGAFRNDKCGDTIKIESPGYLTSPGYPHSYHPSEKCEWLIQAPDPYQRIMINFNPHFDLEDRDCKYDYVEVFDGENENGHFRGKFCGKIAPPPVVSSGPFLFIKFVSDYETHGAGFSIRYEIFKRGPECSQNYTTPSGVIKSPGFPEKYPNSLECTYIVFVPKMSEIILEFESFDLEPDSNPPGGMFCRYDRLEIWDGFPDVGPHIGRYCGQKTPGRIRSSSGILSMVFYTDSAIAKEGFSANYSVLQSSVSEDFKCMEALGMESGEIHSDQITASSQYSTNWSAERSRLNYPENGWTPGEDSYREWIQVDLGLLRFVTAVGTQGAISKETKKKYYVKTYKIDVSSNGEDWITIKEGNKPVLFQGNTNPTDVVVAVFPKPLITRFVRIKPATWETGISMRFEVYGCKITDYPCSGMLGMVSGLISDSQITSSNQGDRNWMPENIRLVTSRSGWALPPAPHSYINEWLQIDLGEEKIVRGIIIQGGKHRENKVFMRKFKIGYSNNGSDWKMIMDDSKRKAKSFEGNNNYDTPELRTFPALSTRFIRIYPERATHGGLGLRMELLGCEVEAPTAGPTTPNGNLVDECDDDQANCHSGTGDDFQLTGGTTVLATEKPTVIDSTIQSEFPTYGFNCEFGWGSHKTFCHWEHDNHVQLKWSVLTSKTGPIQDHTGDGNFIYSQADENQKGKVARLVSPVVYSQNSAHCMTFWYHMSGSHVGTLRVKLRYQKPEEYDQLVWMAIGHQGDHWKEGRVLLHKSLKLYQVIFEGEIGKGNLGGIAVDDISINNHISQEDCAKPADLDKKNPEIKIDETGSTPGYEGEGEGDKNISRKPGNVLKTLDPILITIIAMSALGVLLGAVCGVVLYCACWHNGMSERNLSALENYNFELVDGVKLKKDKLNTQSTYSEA
# KLK7 zymogen act: proKLK7 zymogen activators, primary screen, biochemical, fluorescence intensity | Kallikrein-7 (Homo sapiens), P49862 | purified proKLK7, EDANS-DABCYL substrate fluorescence; 100% is mature enzyme control, 0% vehicle | activation, % at 7 µM | 0.9% of 370,000 active | AID 652039, 2013;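 active = activation above the mean of all tested compounds plus 3 SD, computed per campaign excluding outliers beyond control limits, cut at about 13% in these data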
# Tn7 DDE FP: inhibitors of Tn7 peptide binding to fibrin DD(E), primary screen, biochemical, fluorescence polarization, human fibrin, Tn7 probe. FP displacement of FITC-Tn7 peptide from fibrin DD(E); 0% = median of compound wells per plate. AID 720508, 2013. 0.13% of 370,000 active. inhibition, % at 8.3 µM. Fibrinogen beta chain (Homo sapiens), P02675;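 active = inhibition above the mean of compounds falling within the control limits plus 3 SD of them, cut at about 14% in these data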;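 note: 0% = plate median of compound wells and 100% = 10 µM Aha-Tn7 peptide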
#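 Assay system: Human fibrin DD(E) protein | Medium: Tris buffer with calcium and detergent, pH 7.8 | Reagent: 0.1 µM fluorescent Tn7 | Compound dosing: Single point at 8.3 µM | Times: 10 min preincubation, 3 h with tracer, room temperature | Detection: Fluorescence polarization of the labelled Tn7 tracer | Controls: Aha-Tn7 high control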
# CRFR2-BP ag: agonists of CRF-BP/CRF-R2 complex, primary screen, cell-based, HEK293, calcium dye fluorescence, uHTS; CRF-binding protein / CRF receptor 2 complex (human); calcium dye fluorescence (FLIPR); percent of saturating CRF peptide response; activation, % at 13.2 µM; 0.46% of 350,000 active;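 active = activation of at least 50%, plus an integration ratio under a set limit after plate pattern correction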;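 note: plate controls were neutral control wells without compound for no effect and CRF at EC100 for full effect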
# CRFBP-R2 block: antagonists of CRF-BP/CRF-R2 complex, primary screen, cell-based, HEK293, calcium dye fluorescence, uHTS | CRF-induced calcium fluorescence | inhibition, % at 11.8 µM | 0.59% of 350,000 active | AID 588475, 2011;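 active = inhibition of the ligand-induced calcium signal above about 50% at the single tested concentration, limit read from the data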
# proKLK7 act conf: proKLK7 zymogen activators, confirmation, biochemical, fluorescence intensity, triplicate; activation, % at 7 µM; 68% of 3,200 active; shares compounds with KLK7 zymogen act; purified proKLK7, EDANS-DABCYL substrate fluorescence; scaled: vehicle 0, mature enzyme 100;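 active = activation, as change over the incubation, above the mean of all tested compounds plus 3 SD, cut at about 13% in these data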
# EDANS-DABCYL int: EDANS-DABCYL substrate optical interference, artefact control for kallikrein-7 zymogen activator project, biochemical, fluorescence intensity, high throughput; shares compounds with KLK7 zymogen act; no enzyme, 4 h; solvent 0%, active enzyme control 100%; activation, % at 7 µM; 80% of 3,200 active; AID 686952, 2013;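 active = activation above the all-compound mean plus 3 SD, ignoring values outside control-based bounds, cut at about 4.8% in these data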;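 note: value is the 4 h activation minus the activation read at time zero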
# EDANS interf: counter-screen for kallikrein-7 activators: EDANS-DABCYL interference, dose response; 20% of 250 active; EC50, µM; EDANS-DABCYL peptide fluorescence interference, no enzyme; shares compounds with KLK7 zymogen act;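 active = compounds that raise the fluorescence signal in this interference counterscreen, with EC50 at or below 10 µM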;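 note: intact quenched peptide substrate alone read at 355 nm excitation and 520 nm emission; signal is fluorescence gain from T0 to T4 after four hours at room temperature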
# Active calls of the source: *; . = no result given. A selection: hits, their analogues and other compounds. The true share with any hit is near 2.9%.
SMILES,DDE Tn6 FP inh,CendR NRP1 mod,KLK7 zymogen act,Tn7 DDE FP,CRFR2-BP ag,CRFBP-R2 block,proKLK7 act conf,EDANS-DABCYL int,others
COc1ccc(-c2cnnn2-c2ccc(NC(=O)/C=C/c3ccc(OC)c(OC)c3)cc2)cc1,-11.1,1.5,-12.9,0.7,-0.6,-23.8,.,.,
O=C(O)c1cc(C(=O)O)c(-c2ccccc2)c(C(=O)O)c1,4.3,-1.6,-0.1,7.8,-3.0,16.2,.,.,
Cc1ccccc1C(=O)NC(=S)NCC1CCCO1 (stereo not drawn),-4.5,1.3,-0.2,5.4,-2.1,-1.2,.,.,
COc1ccc(OC)c(/C=C/C(=O)N(C)CC(=O)Nc2ccc(C)cc2)c1,1.4,-6.6,27.2*,11.8,-3.0,-5.7,64.5*,68.3*,
COc1ccc(-c2nnc(C3CCN(S(=O)(=O)c4ccccc4)CC3)o2)cc1,.,-3.2,.,.,-1.7,17.0,.,.,
CC(Oc1ccc2cc(-c3ccccc3)c(=O)oc2c1)C(=O)NCC1CCC(C(=O)O)CC1 (stereo not drawn),-0.1,-4.3,64.5*,-0.4,-2.0,6.7,65.2*,77.4*,
COc1cccc(N=C(N)N=C(N)N)c1,5.9,-12.5,-0.3,0.4,-1.9,-0.3,.,.,
CC1C2=C(CC(C)(C)CC2=O)NC2=C1C(=O)CC(C)(C)C2,-0.5,6.0,19.0*,9.7,67.5*,-85.1,73.6*,72.7*,
CC(=O)c1ccc(C(=O)Nc2nnc(-c3ccc(Cl)cc3)o2)cc1,5.0,0.4,0.2,4.1,2.8,3.4,.,.,
COC(=O)[C@H](C(C)C)N1Cc2nnn(CC3CCCCC3)c2-c2cc(F)ccc2S1(=O)=O,6.1,.,0.6,-13.5,.,.,.,.,
NC(=O)CSc1nnc(-c2ccc(S(=O)(=O)N3CCCCC3)cc2)n1-c1ccccc1,-3.1,5.5,0.8,-5.1,36.9,-62.6,.,.,
Cn1c2ccsc2c2ncn(Cc3ccccc3F)c(=O)c21,9.2,5.9,65.4*,-8.0,-1.6,-2.5,65.0*,62.3*,
CN(C)c1ccc(/C=C/c2cccc[n+]2[O-])cc1,-2.0,-43.3,31.7*,-5.3,14.8,-19.8,215.6*,235.6*,
CN1CCN(C(=O)/C=C\c2ccc(Cl)cc2)CC1,-1.9,-11.6,-0.1,-2.2,-0.8,1.8,.,.,
COc1cc2ccc(=O)oc2cc1OCC(O)C(C)(C)O (stereo not drawn),-4.0,8.1,21.0*,2.5,-0.7,-12.6,32.9*,47.6*,
COC(=O)C1CN(Cc2ccc(OC)cc2)CCS(=O)(=O)N1Cc1cn(CCOC(C)=O)nn1 (stereo not drawn),-4.0,.,-0.3,-10.7,.,.,.,.,
O=C(OCC(=O)N1CCCc2ccccc21)c1ccccc1NCCO,-2.4,3.4,6.2,-5.2,0.2,2.4,.,.,
COc1ccc2cc(-c3ccccc3)c(=O)oc2c1,-4.1,6.2,23.2*,4.2,1.3,9.3,81.6*,74.0*,
COC(=O)[C@]12C[C@H](CC(=O)NCC3CCCCC3)C(=O)N(Cc3ccc(Cl)cc3Cl)C1=C[C@H](C(C)(C)C)O[C@@H]2C,-4.4,.,0.1,-1.0,.,.,.,.,
N#Cc1cnn2c(-c3ccccc3)ccnc12,1.8,-1.4,44.7*,9.9,-0.3,20.5,58.5*,66.4*,
Cc1ccc(Cn2nnc3c2-c2ccccc2S(=O)(=O)N(C2CC2)C3)cc1,6.3,.,-0.5,1.1,.,.,.,.,
COC(=O)COc1cc(OCC(=O)OC)c2c(C)c(Cl)c(=O)oc2c1,4.0,9.8,191.7*,-9.0,0.2,2.7,303.6*,277.2*,
CCOC(=O)C1=Nc2ccccc2C1=[N+]=[N-],6.2,-8.2,-2.0,-2.1,-0.9,-16.4,.,.,
Cc1cc(N2CCCC2)nc2ccc(NC(=S)NCCCOC(C)C)cc12,-9.3,4.0,15.5*,2.2,0.4,11.6,14.1*,12.0*,EDANS interf=>69.5
O=C(O)CNS(=O)(=O)c1ccc2c3c(cccc13)C(=O)N2,-1.5,-34.2,59.5*,-3.5,11.5,8.8,72.9*,72.7*,
SMILES,DDE Tn6 FP inh,CendR NRP1 mod,KLK7 zymogen act,Tn7 DDE FP,CRFR2-BP ag,CRFBP-R2 block,proKLK7 act conf,EDANS-DABCYL int,others
COc1cc(C=Nn2c(-c3cc(-c4ccccc4)n[nH]3)n[nH]c2=S)ccc1OC(C)=O,-2.2,.,-1.1,-5.9,.,.,.,.,
C[C@H]1[C@@H](OC(=O)NCCc2c[nH]c3ccccc23)CC[C@@]23CCCN2C(=O)CCC[C@@H]13,-7.1,.,.,-4.4,.,.,.,.,
CN(C)c1ccc(C2Nc3ccccc3C(=O)N2NS(C)(=O)=O)cc1 (stereo not drawn),-3.6,2.5,21.8*,1.6,-1.8,-0.8,5.1,5.9*,
CNc1cncc(-c2ccc(F)cc2F)n1,3.5,-3.4,13.9*,-7.2,.,.,19.8*,49.5*,
CN(C(=O)C1CCCO1)c1nnc(-c2cnccn2)s1 (stereo not drawn),3.9,1.9,53.6*,2.8,-0.8,14.0,39.3*,81.2*,
CNc1cncc(-c2ccc(OCCCN(C)C)nc2)n1,-4.4,1.0,51.4*,0.0,.,.,59.4*,71.5*,
Cc1cc(Nc2cccc(F)c2)nc(-c2ccccc2O)n1,-12.5,7.5,196.5*,-5.8,-0.6,2.4,12.7*,-68.9,EDANS interf=>69.5
CCOC(=O)c1cc(C)[nH]c(=O)c1C#N,8.7,2.6,42.4*,-2.7,-0.5,-2.1,65.5*,74.4*,
COC(=O)CC#C[C@H](C)[C@@H](NS(=O)(=O)c1ccc([N+](=O)[O-])cc1)C(C)(C)C,-4.8,.,0.5,-3.5,.,.,.,.,
CCOC(=O)CCCNC(=O)OC1CC2CC1[C@H]1CCCCN1[C@H]2C (stereo partly drawn),7.5,.,-0.1,12.9,.,.,.,.,
COCC(C)OC(=O)c1c(N)n(CC(C)C)c2nc3ccccc3nc12 (stereo not drawn),3.8,12.2,59.0*,-1.7,-4.8,-19.2,-32.8,-30.0,
